High-throughput results deposited in PubChem BioAssay by several laboratories.
PolyA inh: inhibitors of polyadenylation in S. cerevisiae. S. cerevisiae SKY197-pL101 polyadenylation reporter, beta-gal luminescence; efflux-impaired pdr1/pdr3 knockout yeast; score 100 = 6 SD above DMSO. activity score, % at 12 µM. hit rate 0.02% among 300,000. AID 1875;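 active = lowest replicate activity score at least 50, where 100 means six control SD above control mean; inconclusive = lowest score under 50 but half or more replicates reach 50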;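 note: yeast exposed to compound for 9 h at 30 °C; higher score means more reporter readthrough which indicates perturbed polyadenylation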
Calb FLC: affects C. albicans growth with fluconazole; C. albicans CaCi-2 (fluconazole-resistant clinical isolate) + fluconazole, Alamar Blue growth, 48 h; growth inhibition, % (no concentration beside the values); hit rate 0.57% among 300,000;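 active = growth inhibition above about 58% in most replicates, limit read from the data, passing the limit was not always enough; inconclusive = exactly half the replicates above a set limit; inactive = most replicates below a set limit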;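 note: all wells also contain fluconazole at 8 µg/ml as a sub-toxic cotreatment; 0% = median of DMSO wells and 100% = median of geldanamycin control wells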
T cruzi inh: T. cruzi replication inhibition | T. cruzi beta-gal in NIH3T3, luminescence, 90 h | inhibition, % (concentration not given with the values) | hit rate 1.4% among 300,000;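 active = mean inhibition across valid replicates above about 55%, limit read from the data; inconclusive = mean below that limit but half or more replicates reach it; inactive = mean below it, under half of replicates reach it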;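 note: signal also drops with host cell toxicity which is not excluded here; 0% = plate median of DMSO wells and 100% = zero luminescence signal; higher percent means less beta-gal luminescence so fewer parasites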
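Incubation – ≥90 h infection period, 3 h prior cell attachment · System – NIH/3T3 fibroblasts plus reporter T. cruzi · Doses – compound pinned at 50 nL/well, DMSO · Read-out basis – percent inhibition of parasite-derived β-gal signal · Signal – luminescent β-galactosidase signal after 60 min lysis · Also added – 5000 T. cruzi trypomastigotes/well · Medium – Low-serum DMEM with 2% FBS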
Lmaj promast: reduces viability of Leishmania major promastigotes | resazurin fluorescence viability | inhibition, % at 10 µM | hit rate 9% among 200,000; in the data active = inhibition above about 50%;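 note: promastigotes grown with compound for 44 hours at 28 °C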
NALP1 yeast inh: inhibitors of NALP1 inflammasome in yeast; inhibition, % at 10 µM; S. cerevisiae NALP1/ASC/caspase-1 growth, X-gal OD620, 72 h; hit rate 0.61% among 280,000; AID 2071; in the data active = inhibition mostly above about 24%, no sharp cut-off; inactive = mostly below about 32%
NALP3 yeast inh: NALP3 inhibition in yeast; Yeast reconstituted NLRP3/ASC/caspase-1, beta-gal luminescence, 24 h; inhibition, % at 10 µM; hit rate 0.39% among 330,000;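 active = inhibition of 50% or more; inactive = inhibition below 50%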;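 note: plate controls were induced DMSO wells for no effect and uninduced yeast grown without galactose for full effect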
* hit, by the source's call; u = inconclusive; x = not tested or not shown. Shown is part of a subset that was picked to be rich in hits.

SMILES	PolyA inh	Calb FLC	T cruzi inh	Lmaj promast	NALP1 yeast inh	NALP3 yeast inh
COc1ccc2c(C)cc(N3CCCCCC3)nc2c1	16	42	6	61*	16	25
CCCS(=O)(=O)N1CCN(CC2CC3C=CC2C3)CC1 (configuration not stated)	x	-15	x	88*	4	2
CCOC(=O)c1[nH]c2ccc(OC)cc2c1NC(=O)c1ccccc1C(=O)O	-68	4	15	x	4	14
CNc1ccc(Br)cc(C(=O)/C=C/c2ccc(OC)cc2)c1=O	-30	0	-10	18	30	24
Cc1ccc(/C=C2\C(=O)Nc3ccccc32)o1	x	x	9	99*	25	24
O=C(c1cncc(Br)c1)N1CCN(S(=O)(=O)c2ccc(Cl)cc2)CC1	15	-1	-4	x	-2	4
Nc1cccc(CCc2nc3cc4ccccc4cc3[nH]2)c1	4	-47	-54	97*	-5	16
CN(C)CCCNCC(=O)c1c(-c2ccccc2)n(C)c2ccccc12	u	-4	29	x	23	x
CN(C)CCNS(=O)(=O)c1ccc(N2CCN(c3ccc(F)cc3)CC2)c([N+](=O)[O-])c1	-5	-18	52	98*	-3	-3
COc1cc(C2N(C)CCC3(OCCO3)C2(C)C)cc(OC)c1OC (configuration not stated)	0	4	-6	58*	22	7
CCCCCCCCCCOC(=O)Cn1c(COc2ccc(OC)cc2)[n+](C)c2ccccc21	-14	-11	29	x	22	15
COCCN(C(=O)CCc1nnc(CCc2c[nH]c3ccccc23)o1)C(C)C	4	-9	-3	0	2	3
COc1ccc(CCn2c(=N)c(C(=O)NCC3CCCO3)cc3c(=O)n4cccc(C)c4nc32)cc1 (configuration not stated)	5	2	58*	x	3	13
CC1=C/C(=N\OS(=O)(=O)c2ccccc2)C(C(C)C)=CC1=O	x	x	x	100*	102*	x
COc1cc(S(=O)(=O)N(Cc2cccs2)CC2CCCO2)ccc1-n1cnnn1 (configuration not stated)	-2	22	10	55*	13	-1
O=c1c(Cl)c(Cl)cnn1-c1ccccc1	5	u	50	90*	30	x
CCCN1CCN(c2ccc(S(N)(=O)=O)cc2[N+](=O)[O-])CC1	6	-5	-4	-6	4	13
CCOCCCNC(=O)COC(=O)/C=C/c1ccc(S(=O)(=O)N2CCc3ccccc32)cc1	6	0	-2	-1	-8	12
COc1c(Cl)cc(Cl)cc1C(=O)Nc1ccc(C(=O)O)cc1	-5	36	-28	-1	26	5
COc1ccc(OC)c(-c2nc(C(=O)NC3CCN(Cc4ccccc4)CC3)cc3c2[nH]c2ccccc23)c1	-1	-2	42	x	24	20
O=[N+]([O-])c1cccc2ccc(/C=C/c3ccc(F)cc3)nc12	-27	-8	29	57*	25	23
O=C(COc1ccc(-c2ccccc2)cc1)N1CCN(C(=O)c2cccnc2)CC1	-5	1	-8	-5	4	9
COc1ccc(CCC(=O)NCCOc2ccc(Cl)cc2)cc1	-5	9	-2	x	15	28
Cc1cccc(C(=O)NNC(=S)NC(=O)c2ccccc2)c1	-43	1	-4	x	x	39
C/C(CC(=O)Nc1ccc(Cl)c(C(F)(F)F)c1)=N\NC(N)=S	-11	u	19	97*	-31	2
SMILES	PolyA inh	Calb FLC	T cruzi inh	Lmaj promast	NALP1 yeast inh	NALP3 yeast inh
Cc1cc(OCCOCCNCc2ccccc2)ccc1C(C)C	8	4	23	x	28	46
COc1ccccc1CNC(=O)C1CCN(S(=O)(=O)c2c(C)noc2C)CC1	15	4	-9	100*	-7	16
O=C(Nc1ccc(N2CCCCC2)c(Cl)c1)c1ccc2c(c1)OCCO2	-14	-7	7	15	11	20
Cc1[nH]n(C(N)=S)c(=O)c1N=Nc1cc(-c2ccc(Br)cc2)[nH]n1	-12	53	-24	57*	1	30
Cc1ccc(C(=O)N/N=C/c2ccc(-c3ccccc3[N+](=O)[O-])o2)cn1	10	1	-23	72*	0	-1
O=C(Cc1cc(=O)[nH]c(=O)[nH]1)NCc1ccccc1	14	2	-9	-9	28	11
